Assay results from ChEMBL document CHEMBL4811252, “Identification of novel 1,3-diaryl-1,2,4-triazole-capped histone deacetylase 6 inhibitors with potential anti-gastric cancer activity” (Eur J Med Chem, 2021).
The source made the active and inactive calls. No cut-off for these calls is given here.

How the values were obtained:
[1] = Acute toxicity in C57BL/6 mouse assessed as behavioral abnormalities at 2 g/kg, po administered via gavage measured up to 14 days; assay type: organism-based; settings: in vivo, 2000 mg/kg, 336 h, time <=14 day
How it was run: (§1)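 Mice aged 8-10 weeks, 20 females and 20 males, split into two groups: vehicle control (0.5% CMC-Na) or a single oral gavage dose of 2000 mg/kg. Animals were fed and observed normally for 14 days, recording body weight, mortality and behaviour. Heart, liver, spleen, lung and kidney sections were then fixed, embedded and H&E stained.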

[2] = Acute toxicity in C57BL/6 mouse assessed as spleen tissue damage at 2 g/kg, po administered via gavage measured up to 14 days by HE staining based assay; assay type: organism-based; settings: in vivo, 2000 mg/kg, 336 h, time <=14 day; how it was run: as §1
[3] = test system: MGC-803; assay: Induction of apoptosis in human MGC803 cells assessed as viable cells at 8 uM measured after 48 hrs by Annexin-V FITC/PI staining based flow cytometry (reference value: 92.33%); assay type: functional; settings: read-out: Activity
[4] = molecular target: Histone deacetylase 3 (Homo sapiens, UniProt O15379); assay: Inhibition of HDAC3 (unknown origin)
[5] = molecular target: T1, Protein deacetylase HDAC6 (Homo sapiens, UniProt Q9UBN7); assay: Inhibition of recombinant full length human HDAC6 expressed in baculovirus infected Sf9 cells using Z-(Ac)-Lys-AMC as substrate incubated for 40 mins by fluorescence based assay
T1 sequence (Q9UBN7 whole entry): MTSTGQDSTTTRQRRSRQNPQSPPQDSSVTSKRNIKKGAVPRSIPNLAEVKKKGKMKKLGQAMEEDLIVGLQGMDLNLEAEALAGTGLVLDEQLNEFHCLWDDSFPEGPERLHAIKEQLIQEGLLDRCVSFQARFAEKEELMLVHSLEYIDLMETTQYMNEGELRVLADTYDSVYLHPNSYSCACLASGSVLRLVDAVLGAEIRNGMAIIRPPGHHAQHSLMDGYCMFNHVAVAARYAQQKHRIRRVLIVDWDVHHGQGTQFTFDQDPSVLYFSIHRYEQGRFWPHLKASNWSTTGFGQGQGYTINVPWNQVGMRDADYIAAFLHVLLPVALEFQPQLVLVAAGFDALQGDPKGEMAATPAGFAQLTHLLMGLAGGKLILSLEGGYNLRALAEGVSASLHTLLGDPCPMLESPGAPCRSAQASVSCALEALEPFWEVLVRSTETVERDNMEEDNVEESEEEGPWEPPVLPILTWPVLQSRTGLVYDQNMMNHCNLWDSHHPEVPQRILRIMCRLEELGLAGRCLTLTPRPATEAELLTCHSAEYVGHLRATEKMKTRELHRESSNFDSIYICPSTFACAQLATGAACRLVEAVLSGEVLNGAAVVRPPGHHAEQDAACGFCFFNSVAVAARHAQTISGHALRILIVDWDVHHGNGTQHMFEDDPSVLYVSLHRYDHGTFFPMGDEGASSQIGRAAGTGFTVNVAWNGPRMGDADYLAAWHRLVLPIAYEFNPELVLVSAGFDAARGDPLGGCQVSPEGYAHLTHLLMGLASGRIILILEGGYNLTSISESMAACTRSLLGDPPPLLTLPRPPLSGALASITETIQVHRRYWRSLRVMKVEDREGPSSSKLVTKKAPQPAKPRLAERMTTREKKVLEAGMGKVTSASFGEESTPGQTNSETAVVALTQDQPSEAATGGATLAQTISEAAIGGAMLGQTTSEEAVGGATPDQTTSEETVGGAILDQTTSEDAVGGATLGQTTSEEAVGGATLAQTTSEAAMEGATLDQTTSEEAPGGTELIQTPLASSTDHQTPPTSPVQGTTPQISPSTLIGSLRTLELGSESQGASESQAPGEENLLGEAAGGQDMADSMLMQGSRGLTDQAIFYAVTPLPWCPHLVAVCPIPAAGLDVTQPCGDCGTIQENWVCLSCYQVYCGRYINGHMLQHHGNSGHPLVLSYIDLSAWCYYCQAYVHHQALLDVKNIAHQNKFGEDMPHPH

[6] = test system: MGC-803; assay: Induction of apoptosis in human MGC803 cells assessed as viable cells at 4 uM measured after 48 hrs by Annexin-V FITC/PI staining based flow cytometry (reference value: 92.33%); assay type: functional; settings: read-out: Activity
[7] = test system: MGC-803; assay: Antiproliferative activity against human MGC803 cells incubated for 72 hrs by MTT assay; assay type: functional, cell-based; settings: MGC-803, 72 h
[8] = test system: MGC-803; assay: Induction of apoptosis in human MGC803 cells assessed as increase in PARP expression after 48 hrs by Western blotting analysis; assay type: functional, cell-based; settings: dose 2-8 µM
How it was run: (§2)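 MGC803 cells treated for 48 h, then lysed (0.1% SDS, 150 mM NaCl, 25 mM Tris-HCl, 1% deoxycholate, 1% NP-40, 1% PMSF). Protein quantified by BCA and resolved on 8–10% SDS-PAGE onto PVDF. Blocked in 5% milk, primary antibodies overnight at 4 °C, HRP secondary, ECL. GAPDH, total α-tubulin and H3 as references. Mean ± SD of three experiments.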

[9] = test system: MGC-803; assay: Induction of apoptosis in human MGC803 cells assessed as necrotic cells at 4 uM measured after 48 hrs by Annexin-V FITC/PI staining based flow cytometry (reference value: 4.74%); assay type: functional
[10] = molecular target: T1, Protein deacetylase HDAC6; assay: Binding affinity to recombinant human HDAC6 by BLI assay
[11] = test system: MGC-803; assay: Antiproliferative activity against human MGC803 cells at 2 to 8 uM after 72 hrs by EdU staining based assay; assay type: functional, cell-based; settings: dose 2-8 µM
How it was run: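 MGC803 cells exposed to 0, 2, 4 or 8 µM for 72 h in 24-well plates, then EdU staining per kit instructions. EdU+ cells were imaged by immunofluorescence and quantified. Mean ± SD of three independent experiments; DMSO control.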

[12] = test system: MGC-803; assay: Induction of apoptosis in human MGC803 cells assessed as necrotic cells at 8 uM measured after 48 hrs by Annexin-V FITC/PI staining based flow cytometry (reference value: 4.74%); assay type: functional
[13] = test system: MGC-803; assay: Induction of apoptosis in human MGC803 cells assessed as late apoptotic cells at 8 uM measured after 48 hrs by Annexin-V FITC/PI staining based flow cytometry (reference value: 2.74%); assay type: functional
[14] = Acute toxicity in C57BL/6 mouse assessed as change in body weight at 2 g/kg, po administered via gavage measured up to 14 days; assay type: organism-based; settings: in vivo, 2000 mg/kg, 336 h, time <=14 day; how it was run: as §1
[15] = test system: MGC-803; assay: Induction of apoptosis in human MGC803 cells assessed as early apoptotic cells at 4 uM measured after 48 hrs by Annexin-V FITC/PI staining based flow cytometry (reference value: 0.19%); assay type: functional
[16] = test system: MGC-803; assay: Inhibition of cell invasion in human MGC803 cells after 72 hrs by transwell assay; assay type: functional, cell-based; settings: dose 2-8 µM
How it was run: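 Matrigel-coated transwell: cells in upper chamber with 1% FBS medium, 20% FBS medium below, compound added, 72 h. Cells fixed in 4% paraformaldehyde, DAPI-stained, then imaged and analyzed by high-content analysis. Mean ± SD of three experiments versus DMSO.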

[17] = molecular target: T2, Protein deacetylase HDAC6 (Homo sapiens) (UniProt Q9UBN7); assay: Inhibition of HDAC6 in human MGC803 cells assessed as accumulation of acetylated alpha-tubulin level after 48 hrs by Western blotting analysis; assay type: cell-based; settings: MGC-803, dose 2-8 µM; how it was run: as §2
T2 sequence (whole entry): T1 sequence (Q9UBN7 whole entry)

[18] = Acute toxicity in C57BL/6 mouse assessed as heart tissue damage at 2 g/kg, po administered via gavage measured up to 14 days by HE staining based assay; assay type: organism-based; settings: in vivo, 2000 mg/kg, 336 h, time <=14 day; how it was run: as §1

Sequence of Histone deacetylase 3 (O15379 whole entry): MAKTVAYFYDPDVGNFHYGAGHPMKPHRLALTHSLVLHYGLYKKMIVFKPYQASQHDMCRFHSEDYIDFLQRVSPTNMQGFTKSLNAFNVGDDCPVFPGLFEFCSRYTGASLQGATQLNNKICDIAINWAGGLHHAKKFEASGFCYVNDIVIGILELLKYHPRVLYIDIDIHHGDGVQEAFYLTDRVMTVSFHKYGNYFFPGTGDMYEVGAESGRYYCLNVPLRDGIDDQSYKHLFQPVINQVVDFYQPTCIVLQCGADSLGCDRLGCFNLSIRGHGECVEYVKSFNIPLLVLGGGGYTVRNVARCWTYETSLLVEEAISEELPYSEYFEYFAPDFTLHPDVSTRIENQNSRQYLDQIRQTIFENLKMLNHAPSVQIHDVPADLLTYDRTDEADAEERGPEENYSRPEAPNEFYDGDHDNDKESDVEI

Structure (SMILES): Cc1ccc(-c2nc(CNc3ccc(C(=O)NO)cc3)n(-c3ccccc3)n2)s1
- Activity [1]: Non-Toxic
- Activity [2]: Non-Toxic
- viability at 8 µM [3]: 43.6%
- IC50 [4]: 235 nM
- IC50 [5]: 30.6 nM
- viability at 4 µM [6]: 79.3%
- IC50 [7]: 8450 nM
- Activity [8]: Dose-Dependent Effect
- Activity [9]: 2.21%
- Kd [10]: 7.1 nM
- Activity [11]: Active
- Activity [12]: 1.96%
- Activity [13]: 45.65%
- Activity [14]: Non-Toxic
- Activity [15]: 2.95%
- inhibition [16]: Dose-Dependent Effect
- inhibition [17]: Dose-Dependent Effect
- Activity [18]: Non-Toxic
